Bridge positions count the residues as written; N and C are the ends. Ends that are not written are not given here.
Legend:
[1] = system: maltase glucoamylase (MGAM); assay: Phage ELISA, binding of phage clones to MGAM; design: species or system rat; settings: displayed on phage, judged from ELISA signals, Figure 1
[2] = system: background proteins (BSA and anti-MGAM antibodies); assay: Phage ELISA, binding of phage clones to background
Summary of the method: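 Wells coated overnight at 4°C with anti-MGAM antibodies (5 µg/mL) in PBS, blocked 90 min at room temperature with 2% BSA/PBS, with no MGAM added. 5×10^9 pfu of each phage clone in 0.05% PBST incubated 60 min, then washed five times with 0.1% PBST. Bound phage detected with HRP anti-M13 monoclonal antibody and TMB at A450. Triplicates, mean ± SD.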

binding of phage clones to background proteins [2]	Sequence	affinity towards the target (MGAM), comparison between phage clones [1]
lower background binding	CGHHHRDYC (disulfide 1-9 (inferred)) [C2]	higher affinity towards the target than those obtained with specific elution
lower background binding	CTHYGFRGC (disulfide 1-9 (inferred)) [C1]	higher affinity towards the target than those obtained with specific elution

— PMC4627538 (Journal of Diabetes Investigation, 2015)
